Reference: paper PMC11812941 (CPT: Pharmacometrics & Systems Pharmacology, 2024)
Like-named read-outs stand apart in the source and are kept apart here.

Columns and labels:
[1] = cited from earlier work
[2] = cited from earlier work; remark: listed apart in the source
[3] = system: patients with GA secondary to AMD (GA lesion area); conditions: phase III OAKS and DERBY combined, cited from earlier work
[4] = system: patients with GA secondary to AMD (GA lesion area, study eye); assay: Dose-response model of GA lesion area, pooled FILLY, OAKS and DERBY data; format: in vivo, human; conditions: point estimate
Method in brief: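 Study eyes were randomized 2:2:1:1 to a 100 μL intravitreal injection of test compound 15 mg monthly or EOM, or sham monthly or EOM, for ≤24 months. GA lesion area was measured by fundus autofluorescence. A linear-with-time disease progression model with covariates was built from sham and untreated fellow eyes. Step-function drug effects per regimen were fitted in NONMEM.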

[5] = system: patients with GA secondary to AMD (GA lesion area); conditions: phase II FILLY, cited from earlier work
[6] = Prevalence of serum antidrug antibodies in FILLY, OAKS and DERBY; format: in vivo, human; conditions: detectable at baseline or at any time during the study

**Q.** For pegcetacoplan, which “model-predicted steady-state serum maximal concentration, geometric mean” value ([1]; patients with GA, 15 mg intravitreal EOM, CV 58.1%) is on record?
**A.** The value was 1.5 µg/mL.

**Q.** And the “accumulation from first dose to steady-state, ratio of geometric mean exposure” value ([1]; serum or vitreous humor)?
**A.** Its value is 1.10–1.50.

**Q.** What about the “average exposure relative to reference body weight 70 kg” value ([2]; 5th percentile of body weight (53 kg), higher, 90% CI 1.16-1.23) of the same substance?
**A.** The value was 1.20 fold.

**Q.** And the “average exposure relative to reference body weight 70 kg” value ([2]; 95th percentile of body weight (94 kg), lower, 90% CI 0.800-0.853)?
**A.** The value was 0.827 fold.

**Q.** What about the “effective elimination half-life, median (interquartile range)” value ([2]; patients with paroxysmal nocturnal hemoglobinuria) of the same substance?
**A.** Its value is 8.6 (6.9–11.0) days.

**Q.** And the “clearance, predicted geometric mean” value ([2]; population PK model, 11 clinical studies, CV 30%)?
**A.** The value was 0.36 L/day.

**Q.** What about the “reduction in GA lesion area growth compared with sham treatment” value (“reduction in GA lesion area growth” below) ([3]; EOM) of the same substance?
**A.** Its value is 24%.

**Q.** What about the “reduction in GA lesion area growth” value ([3]; monthly) of the same substance?
**A.** Its value is 30%.

**Q.** And the “model-predicted rate of disease progression (GA lesion growth rate) relative to sham” value ([4]; pegcetacoplan 15 mg intravitreal EOM, 95% CI 0.78, 0.87)?
**A.** Its value is 0.83 fold.

**Q.** And the “model-predicted rate of disease progression (GA lesion growth rate) relative to sham” value ([4]; pegcetacoplan 15 mg intravitreal monthly, 95% CI 0.75, 0.84)?
**A.** The value was 0.80 fold.

**Q.** And the “reduction in GA lesion area growth” value ([5]; EOM)?
**A.** Its value is 20%.

**Q.** What about the “reduction in GA lesion area growth” value ([5]; monthly) of the same substance?
**A.** Its value is 29%.

**Q.** And the “prevalence of serum antidrug antibodies against the PEG moiety” value [6]?
**A.** The value was 67%.

**Q.** What about the “prevalence of serum antidrug antibodies against the peptide moiety” value [6] of the same substance?
**A.** The value was 5%.
